ChEMBL document CHEMBL1121367, “Synthesis and antiallergic properties of some 4H,5H-pyrano[3,2-c][1]benzopyran-4-one, 4H,5H-[1]benzothiopyrano[4,3-b]pyran-4-one, and 1,4-dihydro-5h-[1]benzothiopyrano[4,3-b]pyridin-4-one derivatives” (1980)

Assays:
Rattus norvegicus [1] = assay: In vivo inhibition of passive cutaneous anaphylaxis in rats when administered i.v.; assay type: functional; conditions: iv, read-out: ID50 (the source's name)
In short: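 Rats (adult male Charles River, 140-160 g, six per group) were sensitized intradermally at two sites with reaginic rat antiserum to chicken ovalbumin. After 48 h, compound at 30, 10 or 3 mg/kg iv was given simultaneously with the iv challenge of 10 mg/kg ovalbumin in 1% Evans blue. Dermal bluing area was measured at 30 min, and percent inhibition was calculated. ID50 was taken graphically from the dose-response curve.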

Rattus norvegicus [2] = assay: In vivo inhibition of passive cutaneous anaphylaxis in rats when administered i.p.; assay type: functional; conditions: ip, read-out: ID50 (the source's name)
In short: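 Adult male Charles River rats (140-160 g, six per group) were sensitized intradermally at two sites with rat serum containing reaginic antibodies to chicken ovalbumin. After 48 h they were challenged iv with 10 mg/kg ovalbumin in 1% Evans blue. Compound was given ip 15 min before challenge. Bluing area was measured 30 min later, and percent inhibition was calculated. ID50 was read graphically from the dose-response curve.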

Structure (SMILES) | ED50 (Rattus norvegicus [1]) [mg/kg] | ED50 (Rattus norvegicus [2]) [mg/kg]
CC1Sc2ccccc2-c2oc(C(=O)O)cc(=O)c21.NCCO (stereo not drawn) | 8.4 | 29
CCCCc1ccc2c(c1)-c1nc(C(=O)O)cc(O)c1CS2.NCCO | 12 | 20
O=c1c(CO)coc2c1CSc1ccccc1-2 | > 30 | > 30
Cc1ccc2c(c1)-c1oc(C(=O)O)cc(=O)c1CS2.NCCO | 19 | > 30
O=c1c(CO)coc2c1COc1ccccc1-2 | – | 23
Cc1c(-c2nn[nH]n2)oc2c(c1=O)CS(=O)(=O)c1ccccc1-2 | – | 100
CCC(C)c1ccc2c(c1)-c1oc(C(=O)O)cc(=O)c1CS2.NCCO (stereo not drawn) | 25 | > 30
NCCO.O=C(O)c1cc(=O)c2c(o1)-c1cc(Cl)ccc1SC2 | 28 | > 100
NCCO.O=C(O)c1cc(=O)c2c(o1)-c1ccccc1SC2 | 25 | > 100
NCCO.O=C(O)c1cc(O)c2c(n1)-c1ccccc1SC2 | 5.3 | > 30
NCCO.O=C(O)c1cc(=O)c2c(o1)-c1ccccc1S(=O)(=O)C2 | > 30 | > 100
Cc1ccc(Cl)c2c1SCc1c(O)cc(C(=O)O)nc1-2.NCCO | > 30 | > 30
CCC(C)c1ccc2c(c1)-c1nc(C(=O)O)cc(O)c1CS2.NCCO (stereo not drawn) | 8.2 | 27
CCCCc1ccc2c(c1)-c1oc(C(=O)O)cc(=O)c1CS2.NCCO | 19 | > 30
Cc1ccc2c(c1)-c1nc(C(=O)O)cc(O)c1CS2.NCCO | 6.9 | 34
NCCO.O=C(O)c1cc(O)c2c(n1)-c1cc(Cl)ccc1SC2 | 3.3 | 33
CCC(C)c1ccc2c(c1)-c1nc(C(=O)O)cc(O)c1CS2(=O)=O (stereo not drawn) | > 30 | > 30
Cc1c(-c2nn[nH]n2)oc2c(c1=O)CSc1ccccc1-2 | – | > 30
Cc1ccc(Cl)c2c1SCc1c-2oc(C(=O)O)cc1=O.NCCO | 30 | > 100
O=C([O-])c1cc(=O)c2c(o1)-c1ccccc1OC2.[K+] | 12 | –
O=C([O-])c1cc(=O)c2c(OCC(O)COc3cccc4oc(C(=O)[O-])cc(=O)c34)cccc2o1.[Na+].[Na+] [CROMOLYN SODIUM] | 1 | 16.6
